TRPC4 block = inhibitors of mouse TRPC4 channel, primary screen, Fluo4 calcium, HEK293 TRPC4beta/mu-opioid cells. Short transient receptor potential channel 4 (Mus musculus), Q9QUQ5. DAMGO-evoked Fluo4 calcium flux; active compounds read low. B-score at 10 µM. 300,000 tested, 0.39% active. AID 2247, 2010;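 active = B-score over 3 SD under the library average, no early fluorescence shift, positive overall ratio signal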
Target sequence (Q9QUQ5 whole entry, looked up): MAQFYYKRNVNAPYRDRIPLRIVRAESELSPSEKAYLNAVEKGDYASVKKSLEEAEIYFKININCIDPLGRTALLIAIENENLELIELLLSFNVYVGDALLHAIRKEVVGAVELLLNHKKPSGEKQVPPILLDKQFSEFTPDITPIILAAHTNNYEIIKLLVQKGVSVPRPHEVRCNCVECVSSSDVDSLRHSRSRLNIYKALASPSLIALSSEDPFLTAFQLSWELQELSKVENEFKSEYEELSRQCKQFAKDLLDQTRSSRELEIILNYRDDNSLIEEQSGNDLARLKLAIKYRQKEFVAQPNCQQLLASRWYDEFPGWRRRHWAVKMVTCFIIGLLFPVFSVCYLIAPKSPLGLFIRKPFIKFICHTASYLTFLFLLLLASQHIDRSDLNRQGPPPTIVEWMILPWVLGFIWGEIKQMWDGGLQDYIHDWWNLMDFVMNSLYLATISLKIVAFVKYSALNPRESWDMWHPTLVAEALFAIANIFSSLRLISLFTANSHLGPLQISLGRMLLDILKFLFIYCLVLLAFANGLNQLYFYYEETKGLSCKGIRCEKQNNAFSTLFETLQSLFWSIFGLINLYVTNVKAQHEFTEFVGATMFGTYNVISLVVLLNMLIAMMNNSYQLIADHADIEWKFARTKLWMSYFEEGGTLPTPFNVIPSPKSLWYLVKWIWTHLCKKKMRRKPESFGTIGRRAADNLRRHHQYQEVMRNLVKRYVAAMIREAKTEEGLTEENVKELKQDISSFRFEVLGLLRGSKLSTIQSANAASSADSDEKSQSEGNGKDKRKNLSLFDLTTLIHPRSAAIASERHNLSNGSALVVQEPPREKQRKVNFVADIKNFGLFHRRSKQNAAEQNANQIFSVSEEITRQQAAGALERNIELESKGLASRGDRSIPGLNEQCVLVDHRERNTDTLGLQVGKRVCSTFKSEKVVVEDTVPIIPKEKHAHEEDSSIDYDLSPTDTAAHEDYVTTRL
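test system = HEK293 cells with stable TRPC4beta plus mu-opioid receptor expression | detection = Fluo4 Ca2+ flux fluorescence | read-out = integrated fluorescence ratio relative to baseline, converted to per-well B score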
TRPC4 potent = positive allosteric modulators of TRPC4, primary screen, cell-based, mouse TRPC4beta, HEK293 mu-opioid, Fluo-4 calcium; Short transient receptor potential channel 4 (Mus musculus), Q9QUQ5; DAMGO EC20, Fluo-4 Ca2+ flux; active compounds read high; B-score at 10 µM; 310,000 tested, 0.42% active; AID 2227, 2009;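 active = B-score of calcium response area above 5 SD of library B-scores, with initial fluorescence ratio within 5 SD of library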;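 also: B-score of integrated fluorescence ratio over time as area under calcium response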
TRPC6 inhibitor = mouse TRPC6 channel inhibitors, primary screen, cell-based, HEK293, membrane potential dye | Short transient receptor potential channel 6 (Mus musculus), Q61143 | ACh-evoked depolarization; active compounds read low | B-score at 10 µM | 310,000 tested, 1.1% active | AID 2553, 2010;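 active = B-score under library mean minus 3 SD, initial fluorescence not abnormally high, positive integrated signal ratio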;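 also: B-score derived from integrated fluorescence ratio over the kinetic read; more negative B-score means stronger inhibition of depolarization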
TRPC6 act = mouse TRPC6 channel activators, primary screen, cell-based, HEK293, membrane potential dye | HEK293-TRPC6 membrane potential dye fluorescence; active compounds read high | AID 2550, 2010 | Short transient receptor potential channel 6 (Mus musculus), Q61143 | 310,000 tested, 0.13% active | B-score at 10 µM;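 active = B-score of the integrated fluorescence ratio above library mean plus 3 SD, and starting fluorescence ratio within library mean plus 5 SD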;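 also: higher score means more depolarization so channel activation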
TRPC4 agonist = activators of mouse TRPC4 channel, primary screen, Fluo4 calcium, HEK293 TRPC4beta/mu-opioid cells. Short transient receptor potential channel 4 (Mus musculus), Q9QUQ5. Fluo4 calcium fluorescence; active compounds read high. B-score at 10 µM. 310,000 tested, 0.49% active. AID 2237, 2010;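 active = B-score above 5 SD of library B-scores, and initial fluorescence ratio not above library mean plus 5 SD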;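 also: positive B-score marks a calcium rise read as TRPC4 activation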
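Test system: HEK293 cells stably co-expressing mouse TRPC4beta and mu-opioid receptor | Schedule: Fluo4 dye loading 45 min at room temperature, 110 s recording | Measured by: Kinetic Fluo4 calcium fluorescence, 5 s baseline at 1 Hz | Evaluation: B score of integrated ratio | Controls: Buffer (low) and maximal DAMGO (high)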
TRPC4 sel inh 2 = second selectivity test of TRPC6 inhibitors: effect on mouse TRPC4; AID 2776; shares compounds with TRPC6 inhibitor; inhibition, % at 10 µM; 920 tested, 42% active; HEK293 TRPC4/MOR, membrane potential dye fluorescence; channel activated by saturating DAMGO dose;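 active = compounds whose fluorescence signal differed from control wells by over 3 SD, either direction, in both duplicate plates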
TRPC4 spec = mouse TRPC4 modulation by TRPC6 hits, confirmation, selectivity assay for TRPC6 inhibitor project, cell-based, HEK293 TRPC4/mu-opioid, membrane potential dye. membrane potential fluorescence. activity change, negative = inhibition, % at 10 µM. 920 tested, 61% active. shares compounds with TRPC6 inhibitor. AID 2777, 2010;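 active = rise or fall in signal beyond 3 SD of buffer-only wells in both replicate plates, either sign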;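 also: integrated kinetic ratio of fluorescence range over baseline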
HEK293 MPD ctr 2-1 = nonspecific membrane potential effects, parental HEK293, confirmation, counter-screen for TRPC6 inhibitor project, cell-based, second counter screen; shares compounds with TRPC6 inhibitor; parental HEK293 membrane potential dye fluorescence; maximal acetylcholine challenge after compound addition; signal change vs control, % at 10 µM; 920 tested, 31% active;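 active = membrane potential signal moving either way by over 3 SD of the maximum-effect control, in both duplicate plates, meaning non-specific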
HEK293 MPD ctr-1 = membrane potential modulation in parental HEK293, confirmation, counter-screen for TRPC6 inhibitor project, cell-based; shares compounds with TRPC6 inhibitor; parental HEK293 membrane potential dye fluorescence; membrane potential signal change, % at 10 µM; 920 tested, 60% active; AID 2780, 2010;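 active = membrane potential signal shifting up or down by more than 3 SD of buffer-only wells, on both duplicate plates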
HEK293 MPD ctr-2 = parental HEK293 membrane potential modulation, confirmation, counter-screen for TRPC6 modulator project, cell-based; shares compounds with TRPC6 inhibitor; membrane potential dye fluorescence; membrane potential signal change, % at 10 µM; 2,400 tested, 51% active; AID 488924, 2010;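 active = membrane potential signal moves up or down beyond 5 SD from buffer-only wells, on both duplicate plates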
HEK293 MPD ctr 2-2 = second check of TRPC6 modulator effects in parental HEK293 cells; 2,400 tested, 14% active; membrane potential dye fluorescence; after compound, maximal acetylcholine stimulation; inhibition, % at 10 µM; shares compounds with TRPC6 inhibitor;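 active = membrane potential signal drops by more than 5 SD from the mean control signal, in both duplicate plates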;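 also: plate controls were acetylcholine ECmax control wells for no effect and buffer only wells for full effect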
TRPC4 ctr mod = TRPC4 modulation by TRPC6 hit compounds, confirmation, selectivity assay for TRPC6 modulator project, cell-based, HEK293 TRPC4/mu-opioid, membrane potential dye, mouse; 2,400 tested, 69% active; AID 488927, 2010; shares compounds with TRPC6 inhibitor; membrane potential fluorescence; percent change from control (negative = decrease, positive = increase), % at 10 µM;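 active = membrane potential signal moved up or down beyond 5 SD of buffer control wells, in both duplicate plates, actives on both sides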;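 also: plate controls were assay buffer wells for no effect and DAMGO maximal-effect wells for full effect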
TRPC4/MOR inh 2 = second selectivity test of TRPC6 modulators against mouse TRPC4; shares compounds with TRPC6 inhibitor; HEK293 TRPC4/mu-opioid, membrane potential dye fluorescence; stimulated with maximal-effect DAMGO; inhibition, % at 10 µM; 2,400 tested, 55% active;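 active = drop in membrane potential signal beyond 5 SD of the control wells in both duplicate plates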;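 also: TRPC4 counter screen for TRPC6 hits run under conditions tuned for TRPC6 not TRPC4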
TRPC6 block conf = mouse TRPC6 channel inhibitors, confirmation, HEK293 cells, membrane potential dye, duplicate | shares compounds with TRPC6 inhibitor | ACh-evoked depolarization | inhibition, % at 10 µM | 3,300 tested, 43% active | AID 488960, 2010;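 active = fluorescence ratio falls more than 5 SD below the full-stimulation control mean, in both duplicate runs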;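 also: integrated fluorescence ratio of peak minus minimum over baseline after agonist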
TRPC6 act conf = mouse TRPC6 channel activators, confirmation, HEK293 cells, membrane potential dye, duplicate | 2,800 tested, 11% active | activation, % at 10 µM | AID 488961, 2010 | shares compounds with TRPC6 inhibitor | HEK293-TRPC6 membrane potential dye fluorescence, FDSS;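 active = ratio signal rise beyond 5 SD above unstimulated control wells' mean, seen in both duplicate runs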;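 also: plate controls were buffer EC0 wells for no effect and acetylcholine ECmax response for full effect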
* marks the source's active call; other numbers are inactive results; i = inactive; . = no result shown. Sampled rows, rich in hits. Any-hit rate of the full collection: about 2.3%.

SMILES	TRPC4 block	TRPC4 potent	TRPC6 inhibitor	TRPC6 act	TRPC4 agonist	HEK293 MPD ctr-2	HEK293 MPD ctr 2-2	TRPC4 ctr mod	TRPC4/MOR inh 2	TRPC6 block conf	TRPC6 act conf	others
O=C(CCc1ccccc1)c1c(O)cc(O)cc1O	i	i	-5.6*	i	i	-84%*	i	-20%*	74%*	50%*	i
CCCCCC(=O)Nc1cc(N(C)C)nc2ccccc12	i	i	-5.4*	i	i	i	i	-10%*	48%*	i	i
Cc1ccnc(NC(=O)CNC(=O)c2ccccc2Br)c1	i	i	i	i	i	.	.	.	.	.	.
Oc1c(C(Nc2ccccn2)c2ccccn2)ccc2cccnc12 (stereo not drawn)	i	i	-6.2*	i	i	i	i	9.5%*	i	40%*	i
COc1ccccc1Nc1c2c(nc3ccccc13)CCC2	i	i	i	i	i	.	.	.	.	.	.
CCCCn1nnnc1SCC(=O)c1cc(Cl)ccc1OC	i	i	i	i	i	.	.	.	.	.	.
COc1ccc(-n2c(-c3ccccc3)cc3c2CCCC3=O)cc1	i	i	i	i	i	.	.	.	.	.	.
O=C(c1ccc(Cl)c(S(=O)(=O)Nc2ccc(F)cc2)c1)N1CCN(c2ccccn2)CC1	i	i	-10*	i	i	.	.	.	.	i	i	TRPC4 sel inh 2=i;TRPC4 spec=9.5%*;HEK293 MPD ctr 2-1=i;HEK293 MPD ctr-1=4.3%*
CN(C)CCNS(=O)(=O)c1ccc(N2CCc3ccccc32)c([N+](=O)[O-])c1	i	i	-7.2*	i	i	-129%*	i	-28%*	73%*	60%*	i
CN(C)CCCn1c(SCC(=O)Nc2sc3c(c2C#N)CCCC3)nnc1-c1ccncc1	i	i	i	16*	i	187%*	i	28%*	i	i	76%*
COc1ccc(OC)c(NC(=O)COC(=O)Cc2ccc(Br)cc2)c1	i	i	i	i	i	.	.	.	.	.	.
CC(C)(C)c1ccc(S(=O)(=O)N2CCN(C3CCCC3)CC2)cc1	i	i	i	i	i	.	.	.	.	.	.
N=c1n(Cc2ccccc2)c2ccccc2n1Cc1ccccc1	i	i	i	i	i	.	.	.	.	.	.
CSc1ccc2c(c1)N(CCC1CCCCN1C)c1ccccc1S2 (stereo not drawn)	i	i	-6*	i	i	i	59%*	i	85%*	67%*	i
CCC1CN(C(=O)N2CCC(C(=O)NCc3cccc(OC)c3OC)CC2)c2cc(C)ccc2O1 (stereo not drawn)	i	i	i	i	i	.	.	.	.	.	.
CCN(c1ccccc1)S(=O)(=O)c1cccc(C(=O)NCc2ccccn2)c1	i	i	i	i	i	.	.	.	.	.	.
Cc1cc(OCC(=O)NCCCn2ccnc2)c2c(C)c(C)c(=O)oc2c1	i	i	-6.1*	i	i	-276%*	i	-48%*	36%*	i	i
Cc1nn(-c2ccccc2)c(C)c1NC(=O)COC(=O)Cc1cccc(C(F)(F)F)c1	i	i	i	i	i	.	.	.	.	.	.
CCOC(=O)CNS(=O)(=O)c1ccc(S(=O)(=O)N2CCCC2)cc1	i	i	-7.8*	i	i	.	.	.	.	i	i	TRPC4 sel inh 2=i;TRPC4 spec=i;HEK293 MPD ctr 2-1=i;HEK293 MPD ctr-1=i
COc1ccc(S(=O)(=O)N2CCCCCC2)cc1NC(=O)Cc1ccccc1F	i	i	-8.9*	16*	i	i	i	i	i	i	i
CC(=O)N1CCN(c2ccc(NCc3ccccc3)cc2)CC1	i	i	i	i	i	.	.	.	.	.	.

Source: PubChem (Johns Hopkins Ion Channel Center)
